Laboratory results: ChEMBL document CHEMBL2406960, “Epimeric methylsulfinyladenosine derivatives from the marine ascidian Herdmania momus” (Bioorg Med Chem Lett, 2013)

Key:
[1] = Antiviral activity against Human rhinovirus 17 infected in human HeLa cells assessed as inhibition of virus-induced cytopathic effect by MTT assay; assay type: functional, cell-based, Human rhinovirus B17; conditions: Rhinovirus B
Outline: (§1)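 Confluent HeLa monolayers, in duplicate, got samples (20 mg/mL DMSO stock) diluted in MEM/2% FBS, then virus at 200 CCID50 per well, and were incubated under CO2. Protection was read by MTT and by microscopic inspection. EC50 was the concentration protecting 50% of cells from virus-induced cytotoxicity.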

[2] = Cytotoxicity against human HeLa cells by MTT assay; assay type: cell-based
Outline: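 Mock-infected confluent HeLa cells were treated in duplicate with samples (20 mg/mL DMSO stock) diluted in MEM/2% FBS and incubated under CO2. Viability was read by MTT plus microscopy. CC50 was the concentration that cut mock-infected control absorbance by 50%.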

Coxsackievirus B1 = experiment: Antiviral activity against Human coxsackievirus B1 infected in human HeLa cells assessed as inhibition of virus-induced cytopathic effect by MTT assay; assay type: functional, organism-based; conditions: Enterovirus B; outline: as §1
Coxsackievirus B3 = experiment: Antiviral activity against Human coxsackievirus B3 infected in human HeLa cells assessed as inhibition of virus-induced cytopathic effect by MTT assay; assay type: functional, organism-based; conditions: Enterovirus B; outline: as §1
Poliovirus 3 = experiment: Antiviral activity against Human poliovirus 3 infected in human HeLa cells assessed as inhibition of virus-induced cytopathic effect by MTT assay; assay type: functional, organism-based; conditions: Enterovirus C
Outline: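 Confluent HeLa cells in 96-well plates, in duplicate; samples (20 mg/mL DMSO stock) diluted in MEM/2% FBS, then virus added at 200 CCID50 per well; incubated in CO2 incubator. Protection of cells from virus cytopathic effect read by MTT absorbance and microscopy; EC50 = concentration protecting 50% of cells. Cytotoxicity on mock-infected cells, CC50 = 50% absorbance reduction.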

[3] = Antiviral activity against Human rhinovirus 71 infected in human HeLa cells assessed as inhibition of virus-induced cytopathic effect by MTT assay; assay type: functional, cell-based, Human rhinovirus A71; conditions: Rhinovirus A; outline: as §1
rhinovirus B14 = experiment: Antiviral activity against Human rhinovirus 14 infected in human HeLa cells assessed as inhibition of virus-induced cytopathic effect by MTT assay; assay type: functional, organism-based; conditions: Rhinovirus B; outline: as §1

C[S+]([O-])C[C@H]1O[C@@H](n2cnc3c(N)ncnc32)[C@H](O)[C@@H]1OC(=O)c1c[nH]c2cc(Br)c(O)cc12 (some centres undefined)
> 100 µg/mL: EC50 [1] | CC50 [2] | EC50 (Coxsackievirus B1) | EC50 (Coxsackievirus B3) | EC50 (Poliovirus 3) | EC50 [3] | EC50 (rhinovirus B14)

C[S+]([O-])C[C@H]1O[C@@H](n2cnc3c(N)ncnc32)[C@H](OC(=O)c2c[nH]c3cc(Br)c(O)cc23)[C@@H]1O (mixture of isomers)
> 100 µg/mL: EC50 [1] | CC50 [2] | EC50 (Coxsackievirus B1) | EC50 (Coxsackievirus B3) | EC50 (Poliovirus 3) | EC50 [3] | EC50 (rhinovirus B14)
